Counter-ions that a name gives are not always drawn.
What was measured:
HT22 cells [1] = assay: Ferroptosis induced by cysteine depletion, BSO or ML210 in HT22 cells; format: cell-based, mouse; settings: for cell death from cysteine depletion: cystine-free media 24 h, 0.5 μM 9a, 0.5 μM Fer-1 or 20 μM DFO
HT22 cells [2] = assay: Erastin-induced ferroptosis in HT22 cells; format: cell-based, mouse
Summary of the method: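 HT22 cells were cotreated with Erastin and test compound, and cell viability was measured. A value was reported as not determined where viability was below 50% at 1.0 μM compound with Erastin.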

HT22 cells [3] = assay: Lipid ROS; format: cell-based, mouse; settings: 3 h; for lipid ROS, oxidized BODIPY-C11 fluorescence intensity: 1 μM RSL3, 0.5 μM compound
Summary of the method: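 HT22 cells were exposed to 1 μM RSL3 with or without 0.5 μM test compound or 0.5 μM Fer-1 for 3 h. Lipid ROS was detected with BODIPY-C11 (oxidized form, green) by confocal microscopy (Hoechst 33342 nuclei) and by flow cytometry. Cytosolic ROS was measured by flow cytometry with carboxy-H2DCFDA.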

[4] = system: MCAO model of ischemic stroke; format: in vivo, rat; settings: for infarct volume (TTC staining): rat, in vivo
[5] = molecular target: T1, NCOA4^383–522–FTH1 interaction (Homo sapiens, UniProt Q13772); assay: ELISA for NCOA4^383–522–FTH1 protein-protein interaction; format: binding
T1 sequence (Q13772 383-522): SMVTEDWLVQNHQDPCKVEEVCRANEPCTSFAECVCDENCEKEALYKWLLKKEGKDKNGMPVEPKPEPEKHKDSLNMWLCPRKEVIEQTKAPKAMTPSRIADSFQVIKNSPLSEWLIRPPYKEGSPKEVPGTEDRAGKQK
Summary of the method: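 Test compound at the indicated concentrations was preincubated with recombinant NCOA4 383–522. Binding of NCOA4 383–522 to FTH1 was then monitored by ELISA to build a dose–response curve. Values are mean ± SEM of three independent experiments.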

HT-1080 cells [6] = assay: Ferroptosis induced by Erastin, RSL3, ML210 or GPX4 knockdown in HT-1080 cells; format: cell-based, human
Summary of the method: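 HT-1080 cells were transfected for 12 h with scrambled siRNA (si-NC) or GPX4-targeting siRNA. Cells were then treated for 36 h with or without 0.5 μM test compound, 0.5 μM Fer-1 or 20 μM DFO. Viability was read by CCK-8. Values are mean ± SEM of three independent experiments.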

NCOA4 = molecular target: T2, NCOA4 (Homo sapiens, UniProt Q13772); assay: Biotin–streptavidin pull-down from HEK-293T lysates; format: binding; settings: lysate preincubated with 9a (20 μM) 6 h at 4 °C
T2 sequence (Q13772 1-614): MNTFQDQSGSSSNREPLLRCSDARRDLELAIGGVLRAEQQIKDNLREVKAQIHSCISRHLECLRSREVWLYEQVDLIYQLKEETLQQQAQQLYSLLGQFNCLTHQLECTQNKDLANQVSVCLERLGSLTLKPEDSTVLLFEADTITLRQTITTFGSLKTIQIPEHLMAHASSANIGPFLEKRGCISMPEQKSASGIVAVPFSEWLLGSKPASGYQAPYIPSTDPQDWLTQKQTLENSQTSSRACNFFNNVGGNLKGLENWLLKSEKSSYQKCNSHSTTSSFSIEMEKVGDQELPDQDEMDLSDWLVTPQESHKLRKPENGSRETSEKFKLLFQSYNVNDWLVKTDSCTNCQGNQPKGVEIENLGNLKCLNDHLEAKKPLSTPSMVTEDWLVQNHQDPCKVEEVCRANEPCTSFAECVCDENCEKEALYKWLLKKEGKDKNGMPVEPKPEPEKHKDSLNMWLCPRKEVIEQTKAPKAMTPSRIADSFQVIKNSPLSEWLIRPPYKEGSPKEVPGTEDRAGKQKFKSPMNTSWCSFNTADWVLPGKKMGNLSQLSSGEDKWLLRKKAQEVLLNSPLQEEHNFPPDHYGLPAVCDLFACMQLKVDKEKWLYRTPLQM
Summary of the method: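 HEK-293T lysates expressing FTH1-Myc-His and NCOA4-Flag were pretreated with test compound or DMSO for 6 h at 4 °C. They were then incubated overnight at 4 °C with increasing concentrations of a biotinylated probe precoupled to streptavidin magnetic beads. Precipitates were pulled down with the beads and immunoblotted with anti-tag antibodies. Biotin-PEG3-N3 served as the negative-control probe.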

PTGS2 mRNA = PTGS2 mRNA expression; format: cell-based, mouse; settings: 12 h
HT22 cells [7] = assay: Intracellular Fe^2+; format: cell-based, mouse; settings: 6 h; for fluorescence intensity of FerroOrange (free Fe^2+): 0.5 μM 9a or 50 μM DFO
Summary of the method: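 Live HT22 cells were given 0.5 μM test compound or 50 μM DFO for 6 h, then imaged by confocal microscopy with the Fe2+ probe FerroOrange; nuclei were stained with Hoechst 33342. Lysosomal Fe2+ was scored as FerroOrange signal colocalised with LysoTracker Green per cell, about 100 cells per condition. Three independent experiments, mean ± SEM.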

NCOA4^383–522 [8] = molecular target: T3, NCOA4^383–522 (Homo sapiens, UniProt Q13772); assay: Pull-down of recombinant NCOA4^383–522; format: binding; settings: protein preincubated with 9a 1 h
T3 sequence (Q13772 383-522): T1 sequence (Q13772 383-522)
Summary of the method: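 Recombinant NCOA4 383–522 or FTH1 protein was pretreated with test compound or DMSO for 1 h. It was then incubated for 1 h with increasing concentrations of a biotinylated probe precoupled to streptavidin magnetic beads. Bead-bound protein was detected by silver staining and Western blotting.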

HT22 cells [9] = assay: LC3-II level; format: cell-based, mouse; settings: 6 h, Western blotting
ferritin = assay: Ferritin protein level; format: cell-based, mouse; settings: 6 h
NCOA4^383–522 [10] = molecular target: T3, NCOA4^383–522; assay: Surface plasmon resonance binding to NCOA4^383–522
HT22 cells [11] = assay: Intracellular GSH level and GPX4 expression in HT22 cells; format: cell-based, mouse; settings: 12 h
HT22 cells [12] = assay: Non-ferroptotic cell death; format: cell-based, mouse
NCOA4–FTH1 interaction = molecular target: T4, NCOA4–FTH1 interaction (Homo sapiens, UniProt Q13772); assay: Coimmunoprecipitation of NCOA4 and FTH1 in cells; format: cell-based
T4 sequence (Q13772 1-614): T2 sequence (Q13772 1-614)

HT-1080 cells [13] = assay: Lipid ROS in HT-1080 cells after GPX4 knockdown; format: cell-based, human; settings: 0.5 μM 9a, 36 h
HT22 cells [14] = assay: RSL3-induced ferroptosis in HT22 cells; format: cell-based; settings: Mus musculus, HT-22, 24 h, read-out: EC50, inhibition of RSL3-induced death

CCOC(=O)c1ccc(NC2CCCCC2)c(N)c1 [Fer-1, Ferrostatin-1, reference compound]
cell death from cysteine depletion (HT22 cells [1]): significantly reduced the level of cell death | EC50 (HT22 cells [2]; 1 μM Erastin, 24 h, CCK-8): 82 nM | lipid ROS, oxidized BODIPY-C11 fluorescence intensity (HT22 cells [3]): remarkably decreased | infarct volume (TTC staining) [4]: substantially reduced infarct volume

CC1CCN(c2ccc3nc(-c4cccc(N5CCc6ccccc6C5)c4)[nH]c3c2)CC1 [4b]
EC50 (HT22 cells [2]; Mus musculus, HT-22, 24 h): 640 nM

CCCOc1ccc2c(c1)CCN(c1cccc(-c3nc4ccc(N5CCN(C)CC5)cc4[nH]3)c1)C2 [14b]
EC50 (HT22 cells [2]; Mus musculus, HT-22, 24 h): 390 nM

CN1CCN(c2ccc3nc(-c4cccc(N5CCc6cc(F)ccc6C5)c4)[nH]c3c2)CC1 [9a]
IC50 [5]: 3260 nM | ferroptosis induced by Erastin, RSL3, or ML210 (HT-1080 cells [6]; inducers 1 μM, 24 h): inhibited ferroptosis | ferroptosis induced by knockdown of GPX4 (HT-1080 cells [6]; si-GPX4 12 h, then 0.5 μM 9a 36 h): significantly suppressed ferroptosis | competition of Biotin-14d binding to NCOA4 (NCOA4): competitively inhibited | BSO-induced ferroptosis (HT22 cells [1]; 100 μM BSO, 12 h): dose-dependently prevented cell death | ML210-induced ferroptosis (HT22 cells [1]; ML210 10 μM, 24 h): ferroptosis inhibitory behavior similar to those of Fer-1 and DFO | cell death from cysteine depletion (HT22 cells [1]): significantly reduced the level of cell death | RSL3-induced PTGS2 mRNA expression (PTGS2 mRNA): dose-dependently inhibited the upregulation of PTGS2 expression | fluorescence intensity of FerroOrange (free Fe^2+) (HT22 cells [7]): significantly decreased | Fe^2+ in lysosomes (FerroOrange colocalized with LysoTracker Green) (HT22 cells [7]; 0.5 μM 9a): diminished | competition of Biotin-14d binding to NCOA4^383–522 (NCOA4^383–522 [8]): blocked | LC3-II level (HT22 cells [9]): no ability to induce an increase in the LC3-II level | mRNA expressions of FTH1 and FTL (ferritin; 0.5 μM 9a, qPCR): did not change | protein level of ferritin (ferritin; Western blotting): increased in a dose-dependent manner | EC50 (HT22 cells [2]; Mus musculus, HT-22, 24 h): 290 nM | Kd (NCOA4^383–522 [10]): 7480 nM | lipid ROS, oxidized BODIPY-C11 fluorescence intensity (HT22 cells [3]): remarkably decreased | RSL3-induced cytosolic ROS accumulation (HT22 cells [3]; carboxy-H2DCFDA, flow cytometry): suppressed by 9a in a dose-dependent manner | intracellular GSH level (HT22 cells [11]): did not change | GPX4 expression (HT22 cells [11]; immunoblot): did not change | staurosporine (STS)-induced apoptosis (HT22 cells [12]; 0.5 μM STS, 24 h): cannot inhibit | hydrogen peroxide (H2O2)-induced necrosis (HT22 cells [12]; 2 mM H2O2, 12 h): cannot inhibit | TNF-α/SM-164/zVAD-fmk-induced necroptosis (HT22 cells [12]; 12 h): cannot inhibit | NCOA4–FTH1 interaction, co-IP of FTH1-Myc-His and NCOA4-Flag (NCOA4–FTH1 interaction; HEK-293T cells, 16 h treatment): substantially impaired | endogenous NCOA4–FTH1 interaction, co-IP (NCOA4–FTH1 interaction; HT-1080 cells, 6 h): inhibited the endogenous NCOA4 interaction with FTH1 | lipid ROS accumulation induced by knockdown of GPX4 (HT-1080 cells [13]): inhibited lipid ROS accumulation | 4-hydroxynonenal (4-HNE) level in the lesioned hemisphere ([4]; 10 mg/kg i.p.): reduced | PTGS2 gene expression in the lesioned hemisphere ([4]; 10 mg/kg i.p.): significantly decreased | malondialdehyde (MDA) level in the lesioned hemisphere ([4]; 10 mg/kg i.p.): reduced | neurological deficits (Longa test) ([4]; 10 mg/kg i.p., 24 h after MCAO and reperfusion): improved neurological deficits | percentage of injured neurons in the cortex (Nissl staining) ([4]; 10 mg/kg i.p., lesioned hemisphere): reduced the percentage of injured neurons in the cortex | infarct volume (TTC staining) [4]: substantially reduced infarct volume

Cc1ccc2c(c1)CN(c1cccc(-c3nc4ccc(N5CCN(C)CC5)cc4[nH]3)c1)CC2 [9e]
EC50 (HT22 cells [2]; Mus musculus, HT-22, 24 h): 770 nM

CC(=O)N(O)CCCCCNC(=O)CCC(=O)N(O)CCCCCNC(=O)CCC(=O)N(O)CCCCCN [DFO, Deferoxamine mesylate, reference compound]
cell death from cysteine depletion (HT22 cells [1]): significantly reduced the level of cell death | fluorescence intensity of FerroOrange (free Fe^2+) (HT22 cells [7]): significantly decreased | EC50 (HT22 cells [2]; Mus musculus, HT-22, 24 h): 5750 nM

CC(C)Oc1ccc2c(c1)CCN(c1cccc(-c3nc4ccc(N5CCN(C)CC5)cc4[nH]3)c1)C2 [14c]
EC50 (HT22 cells [2]; Mus musculus, HT-22, 24 h): 530 nM

c1cc(-c2nc3ccc(N4CCCCC4)cc3[nH]2)cc(N2CCc3ccccc3C2)c1 [4c]
EC50 (HT22 cells [2]; Mus musculus, HT-22, 24 h): 1210 nM

COc1cccc2c1CN(c1cccc(-c3nc4ccc(N5CCN(C)CC5)cc4[nH]3)c1)CC2 [9f]
EC50 (HT22 cells [2]; Mus musculus, HT-22, 24 h): 330 nM

CCOc1ccc2c(c1)CCN(c1cccc(-c3nc4ccc(N5CCN(C)CC5)cc4[nH]3)c1)C2 [14a]
EC50 (HT22 cells [2]; Mus musculus, HT-22, 24 h): 510 nM

CN1CCN(c2ccc3nc(-c4cccc(N5CCc6ccccc6C5)c4)[nH]c3c2)CC1 [4a]
EC50 (HT22 cells [2]; Mus musculus, HT-22, 24 h): 500 nM

C#CCOc1ccc2c(c1)CCN(c1cccc(-c3nc4ccc(N5CCN(C)CC5)cc4[nH]3)c1)C2 [14d]
EC50 (HT22 cells [14]): 690 nM | EC50 (HT22 cells [2]; Mus musculus, HT-22, 24 h): 880 nM
